For assay [1], the target named is T1, Ephrin type-B receptor 3 (Homo sapiens) (UniProt P54753).
T1 sequence (whole entry): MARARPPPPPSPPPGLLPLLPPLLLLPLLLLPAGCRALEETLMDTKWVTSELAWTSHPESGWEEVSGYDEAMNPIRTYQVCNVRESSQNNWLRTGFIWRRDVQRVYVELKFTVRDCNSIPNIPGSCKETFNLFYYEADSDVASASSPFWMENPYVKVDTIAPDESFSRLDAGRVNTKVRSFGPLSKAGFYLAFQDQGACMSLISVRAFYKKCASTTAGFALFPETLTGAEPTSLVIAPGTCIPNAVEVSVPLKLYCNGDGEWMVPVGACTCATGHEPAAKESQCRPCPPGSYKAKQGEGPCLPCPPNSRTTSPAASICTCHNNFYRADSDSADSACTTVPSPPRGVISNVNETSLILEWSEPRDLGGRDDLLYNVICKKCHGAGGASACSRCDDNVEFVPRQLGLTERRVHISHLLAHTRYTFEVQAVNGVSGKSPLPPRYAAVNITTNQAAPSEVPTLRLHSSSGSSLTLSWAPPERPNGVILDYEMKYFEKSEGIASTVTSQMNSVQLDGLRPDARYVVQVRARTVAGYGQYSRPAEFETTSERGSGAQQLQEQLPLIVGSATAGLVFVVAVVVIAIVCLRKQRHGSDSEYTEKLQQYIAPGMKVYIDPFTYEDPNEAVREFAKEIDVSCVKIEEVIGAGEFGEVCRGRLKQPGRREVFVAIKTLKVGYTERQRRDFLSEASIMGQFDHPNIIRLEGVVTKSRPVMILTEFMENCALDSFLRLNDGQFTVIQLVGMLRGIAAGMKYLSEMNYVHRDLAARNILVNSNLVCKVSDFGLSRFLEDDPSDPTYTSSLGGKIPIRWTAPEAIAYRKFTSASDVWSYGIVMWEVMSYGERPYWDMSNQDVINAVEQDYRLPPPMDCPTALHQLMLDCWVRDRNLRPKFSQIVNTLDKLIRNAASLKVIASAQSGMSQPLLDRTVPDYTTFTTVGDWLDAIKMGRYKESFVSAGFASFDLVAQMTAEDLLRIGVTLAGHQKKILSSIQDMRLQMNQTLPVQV
As to the kind of experiment: Inhibition of EPHB3 assessed as residual activity at 10 uM. Put shortly:
(§1)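 Kinase panel screen run as a radioactive activity assay at single compound concentration. Score reported as percent activity remaining relative to DMSO controls (100%).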

The target in assay [2] is Serine/threonine-protein kinase pim-1 (Homo sapiens) (UniProt P11309). As to the kind of experiment: Inhibition of PIM1 assessed as residual activity at 10 uM. An outline of the steps:
(§2)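 Panel screen by radioactive kinase assay at a single inhibitor concentration. Score is the percent activity remaining relative to DMSO controls (100%).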

Assay [3] has as its target MAP kinase-activated protein kinase 3 (Homo sapiens) (UniProt Q16644). As to the kind of experiment: Inhibition of MAPKAPK3 assessed as residual activity at 10 uM. An outline of the steps: as §1
Assay [4] has as its target Insulin receptor-related protein (Homo sapiens) (UniProt P14616). As to the kind of experiment: Inhibition of IRR assessed as residual activity at 10 uM. Put shortly: as §1
The target in assay [5] is Rho-associated protein kinase 2 (Homo sapiens) (UniProt O75116). As to the kind of experiment: Inhibition of ROCK2 assessed as residual activity at 10 uM. Put shortly:
as §2

For assay [6], the target named is T2, Protein kinase C zeta type (Homo sapiens) (UniProt Q05513).
T2 sequence (whole entry): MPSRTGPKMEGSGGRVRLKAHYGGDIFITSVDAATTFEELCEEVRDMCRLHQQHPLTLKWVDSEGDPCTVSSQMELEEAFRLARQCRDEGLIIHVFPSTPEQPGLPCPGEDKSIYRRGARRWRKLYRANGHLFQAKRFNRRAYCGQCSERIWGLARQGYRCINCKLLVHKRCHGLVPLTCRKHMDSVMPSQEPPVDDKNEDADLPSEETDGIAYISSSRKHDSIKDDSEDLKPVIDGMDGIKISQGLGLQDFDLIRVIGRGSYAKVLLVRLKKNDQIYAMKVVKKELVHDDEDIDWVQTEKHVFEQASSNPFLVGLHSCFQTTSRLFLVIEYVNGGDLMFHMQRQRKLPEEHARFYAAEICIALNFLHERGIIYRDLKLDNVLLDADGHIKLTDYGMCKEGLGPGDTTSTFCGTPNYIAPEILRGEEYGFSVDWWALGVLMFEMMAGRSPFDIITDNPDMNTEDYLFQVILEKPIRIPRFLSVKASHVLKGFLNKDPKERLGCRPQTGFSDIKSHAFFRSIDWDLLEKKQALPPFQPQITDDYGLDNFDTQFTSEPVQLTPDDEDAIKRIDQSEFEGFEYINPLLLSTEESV
As to the kind of experiment: Inhibition of PKCzeta assessed as residual activity at 10 uM. An outline of the steps: as §2

Assay [7] addresses T3, Serine/threonine-protein kinase Nek2 (Homo sapiens) (UniProt P51955).
T3 sequence (whole entry): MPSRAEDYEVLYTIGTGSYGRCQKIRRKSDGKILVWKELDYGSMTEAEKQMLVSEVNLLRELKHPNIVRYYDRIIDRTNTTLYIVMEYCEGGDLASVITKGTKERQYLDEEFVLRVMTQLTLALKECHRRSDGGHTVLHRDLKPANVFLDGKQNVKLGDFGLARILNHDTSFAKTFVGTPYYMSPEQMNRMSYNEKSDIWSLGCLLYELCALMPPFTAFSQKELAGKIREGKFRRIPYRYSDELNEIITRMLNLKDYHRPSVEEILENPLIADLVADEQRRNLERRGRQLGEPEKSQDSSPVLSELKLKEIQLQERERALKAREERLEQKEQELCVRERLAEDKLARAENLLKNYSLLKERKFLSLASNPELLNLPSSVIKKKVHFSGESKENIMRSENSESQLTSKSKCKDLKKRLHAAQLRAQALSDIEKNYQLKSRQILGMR
As to the kind of experiment: Inhibition of NEK2A assessed as residual activity at 10 uM. Put shortly:
as §2

The source of these data is ChEMBL document CHEMBL1641579, “Synthesis and biological evaluation of 7-substituted-1-(3-bromophenylamino)isoquinoline-4-carbonitriles as inhibitors of myosin light chain kinase and epidermal growth factor receptor” (Bioorg Med Chem, 2011).

Insulin receptor-related protein (Homo sapiens), sequence (P14616 whole entry): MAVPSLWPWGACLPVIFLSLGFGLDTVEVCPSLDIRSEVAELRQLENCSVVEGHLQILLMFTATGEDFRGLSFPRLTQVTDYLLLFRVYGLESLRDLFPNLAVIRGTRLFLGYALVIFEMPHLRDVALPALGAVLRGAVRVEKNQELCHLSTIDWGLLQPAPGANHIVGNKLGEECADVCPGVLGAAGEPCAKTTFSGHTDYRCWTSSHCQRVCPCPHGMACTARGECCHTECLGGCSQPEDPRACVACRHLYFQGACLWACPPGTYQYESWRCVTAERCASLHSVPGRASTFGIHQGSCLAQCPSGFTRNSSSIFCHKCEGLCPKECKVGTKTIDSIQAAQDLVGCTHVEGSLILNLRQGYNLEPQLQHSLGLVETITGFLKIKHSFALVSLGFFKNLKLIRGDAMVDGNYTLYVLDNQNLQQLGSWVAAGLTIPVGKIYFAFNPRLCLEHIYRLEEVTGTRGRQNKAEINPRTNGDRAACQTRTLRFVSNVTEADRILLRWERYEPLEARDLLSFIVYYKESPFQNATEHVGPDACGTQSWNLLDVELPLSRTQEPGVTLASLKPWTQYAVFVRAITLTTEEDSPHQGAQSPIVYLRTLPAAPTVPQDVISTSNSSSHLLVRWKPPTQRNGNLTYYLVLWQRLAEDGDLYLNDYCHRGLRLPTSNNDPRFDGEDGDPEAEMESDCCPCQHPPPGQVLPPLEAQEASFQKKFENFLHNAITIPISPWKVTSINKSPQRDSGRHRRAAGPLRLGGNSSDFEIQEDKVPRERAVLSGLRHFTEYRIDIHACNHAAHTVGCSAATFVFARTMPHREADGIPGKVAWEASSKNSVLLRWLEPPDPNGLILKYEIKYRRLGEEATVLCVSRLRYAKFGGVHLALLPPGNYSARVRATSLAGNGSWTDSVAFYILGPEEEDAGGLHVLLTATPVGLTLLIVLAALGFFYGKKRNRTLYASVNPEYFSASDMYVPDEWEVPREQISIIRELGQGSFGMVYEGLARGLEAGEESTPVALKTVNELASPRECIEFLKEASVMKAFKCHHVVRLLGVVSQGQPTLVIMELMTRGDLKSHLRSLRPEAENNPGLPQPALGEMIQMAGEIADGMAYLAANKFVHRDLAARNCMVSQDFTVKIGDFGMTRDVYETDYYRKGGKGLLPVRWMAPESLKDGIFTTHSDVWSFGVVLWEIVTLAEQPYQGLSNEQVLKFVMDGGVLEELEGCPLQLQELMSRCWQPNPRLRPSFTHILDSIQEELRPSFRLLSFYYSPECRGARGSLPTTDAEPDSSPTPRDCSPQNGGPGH
MAP kinase-activated protein kinase 3 (Homo sapiens), sequence (Q16644 whole entry, looked up): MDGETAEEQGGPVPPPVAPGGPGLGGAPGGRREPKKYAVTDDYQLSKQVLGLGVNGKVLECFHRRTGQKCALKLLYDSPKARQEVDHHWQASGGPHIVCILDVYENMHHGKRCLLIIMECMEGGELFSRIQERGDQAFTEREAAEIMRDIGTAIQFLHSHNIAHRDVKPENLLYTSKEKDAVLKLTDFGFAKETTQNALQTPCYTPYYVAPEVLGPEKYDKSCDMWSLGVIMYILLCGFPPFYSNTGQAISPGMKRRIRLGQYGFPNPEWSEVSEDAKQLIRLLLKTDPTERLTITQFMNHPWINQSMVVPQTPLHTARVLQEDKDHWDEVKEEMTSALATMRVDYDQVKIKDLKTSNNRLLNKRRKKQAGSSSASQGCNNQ
Rho-associated protein kinase 2 (Homo sapiens), sequence (O75116 whole entry, looked up): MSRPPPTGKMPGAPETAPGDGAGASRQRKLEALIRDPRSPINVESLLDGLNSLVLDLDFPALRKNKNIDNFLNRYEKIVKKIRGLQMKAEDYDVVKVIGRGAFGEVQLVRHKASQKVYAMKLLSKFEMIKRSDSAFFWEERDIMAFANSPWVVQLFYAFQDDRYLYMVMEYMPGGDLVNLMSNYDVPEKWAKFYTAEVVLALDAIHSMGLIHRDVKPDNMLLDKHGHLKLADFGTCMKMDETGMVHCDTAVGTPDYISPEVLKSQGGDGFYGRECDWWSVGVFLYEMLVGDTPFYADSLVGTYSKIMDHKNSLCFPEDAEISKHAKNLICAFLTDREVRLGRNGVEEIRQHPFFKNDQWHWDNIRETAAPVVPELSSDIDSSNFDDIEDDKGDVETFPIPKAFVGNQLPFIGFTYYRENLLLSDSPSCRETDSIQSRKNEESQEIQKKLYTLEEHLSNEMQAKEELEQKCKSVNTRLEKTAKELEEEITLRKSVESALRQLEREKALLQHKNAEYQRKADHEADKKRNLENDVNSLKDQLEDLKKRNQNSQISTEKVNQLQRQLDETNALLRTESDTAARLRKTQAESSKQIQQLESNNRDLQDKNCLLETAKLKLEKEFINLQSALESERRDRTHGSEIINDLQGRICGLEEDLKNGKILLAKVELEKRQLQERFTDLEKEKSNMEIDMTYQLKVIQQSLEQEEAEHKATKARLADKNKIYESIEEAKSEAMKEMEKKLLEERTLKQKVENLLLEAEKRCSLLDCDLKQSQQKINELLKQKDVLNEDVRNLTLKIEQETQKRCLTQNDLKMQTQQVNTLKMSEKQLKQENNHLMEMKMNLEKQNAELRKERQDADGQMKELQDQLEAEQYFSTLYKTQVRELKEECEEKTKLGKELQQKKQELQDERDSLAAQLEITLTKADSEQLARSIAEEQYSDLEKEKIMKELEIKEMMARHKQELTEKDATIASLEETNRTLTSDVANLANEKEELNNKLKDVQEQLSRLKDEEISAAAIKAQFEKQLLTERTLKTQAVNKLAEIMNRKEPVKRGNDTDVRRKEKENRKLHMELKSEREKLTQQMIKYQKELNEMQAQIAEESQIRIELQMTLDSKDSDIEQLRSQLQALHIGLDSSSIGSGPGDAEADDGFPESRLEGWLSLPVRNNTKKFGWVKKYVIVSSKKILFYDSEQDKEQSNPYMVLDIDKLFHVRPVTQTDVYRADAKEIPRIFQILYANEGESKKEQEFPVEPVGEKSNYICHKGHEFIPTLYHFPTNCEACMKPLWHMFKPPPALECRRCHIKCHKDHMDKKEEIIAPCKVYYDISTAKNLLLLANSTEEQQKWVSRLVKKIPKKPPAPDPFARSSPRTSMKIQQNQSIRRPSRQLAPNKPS
Serine/threonine-protein kinase pim-1 (Homo sapiens), sequence (P11309 whole entry, looked up): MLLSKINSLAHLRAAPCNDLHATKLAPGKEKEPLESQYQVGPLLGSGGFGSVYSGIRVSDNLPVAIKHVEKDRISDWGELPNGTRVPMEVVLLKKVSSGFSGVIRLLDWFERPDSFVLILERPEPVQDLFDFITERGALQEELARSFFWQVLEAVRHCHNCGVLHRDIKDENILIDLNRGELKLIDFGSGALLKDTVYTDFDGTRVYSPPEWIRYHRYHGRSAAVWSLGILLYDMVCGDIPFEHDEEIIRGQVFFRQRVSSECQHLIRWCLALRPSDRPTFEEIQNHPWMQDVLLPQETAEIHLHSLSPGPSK

Consider `CN(C)C/C=C/C(=O)Nc1ccc2c(C#N)cnc(Nc3cccc(Br)c3)c2c1`, for which the Activity in assay [1] was 95%; in assay [2] it was 73%; in assay [3] it was 75%; in assay [4], 73%; in assay [5] it was 100%; in assay [6], 91%. Moreover, the Activity in assay [7] is 98%.

Turning to `CN1CCN(CCC(=O)Nc2ccc3c(C#N)cnc(Nc4cccc(Br)c4)c3c2)CC1`, the Activity was found to be 90% in assay [1]; 73% in assay [2]; 91% in assay [3]; 86% in assay [4]; 100% in assay [5]; 95% in assay [6]. For the same compound, the Activity in assay [7] stood at 100%.

With `CN(C)CCCC(=O)Nc1ccc2c(C#N)cnc(Nc3cccc(Br)c3)c2c1`, the Activity in assay [1] worked out at 100%; in assay [2], 68%; in assay [3], 96%; in assay [4], 98%; in assay [5], 100%; in assay [6], 100%. Moreover, the Activity in assay [7] was 100%.
